Experimental data: BindingDB's records for doi:10.1021/jm00069a013 (University of North Carolina, 1993)
Counter-ions that a name gives are not always drawn.

Experiments:
[1] = Binding affinity against sigma receptor from guinea pig brain (minus cerebellum) homogenates, using [3H]ditolylguanidine (DTG) as radioligand.
How it was run: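 Competition binding with whole guinea pig brain (minus cerebellum) homogenates in 10 mM Tris-HCl without added cations. Nonspecific binding was defined by 10 μM haloperidol. Concentrations were tested in duplicate, with three replications. IC50 values came from curve fitting.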

[2] = Binding affinity against sigma receptor from guinea pig brain (minus cerebellum) homogenates, using the novel [3H]-(+/-)-4 as radioligand

CCN(CC)C1Cc2ccccc2C(c2ccccc2)C1 (trans isomer)
IC50 [1]: 207 nM | IC50 [2]: 4.5 nM

CN(C)[C@H]1CCc2ccccc2[C@H]1c1ccccc1 [Dimethyl-(1-phenyl-1,2,3,4-tetrahydro-naphthalen-2-yl)-amine]
IC50 [1]: 3340 nM | IC50 [2]: 2760 nM

CN(C)C1Cc2ccccc2C(c2ccccc2)C1 (stereo not drawn) [cis-Dimethyl-(4-phenyl-1,2,3,4-tetrahydro-naphthalen-2-yl)-amine; hydrochloride]
IC50 [1]: 960 nM

NC1Cc2ccccc2C(c2ccccc2)C1 (stereo not drawn) [trans-4-Phenyl-1,2,3,4-tetrahydro-naphthalen-2-ylamine; hydrochloride]
IC50 [1]: > 10000 nM

C=CCNC1Cc2ccccc2C(c2ccccc2)C1 (stereo not drawn) [trans-Allyl-(4-phenyl-1,2,3,4-tetrahydro-naphthalen-2-yl)-amine; hydrochloride]
IC50 [2]: 117 nM

C=CCN(C)C1Cc2ccccc2C(c2ccccc2)C1 (stereo not drawn) [trans-Allyl-methyl-(4-phenyl-1,2,3,4-tetrahydro-naphthalen-2-yl)-amine; hydrochloride]
IC50 [1]: 1550 nM

C=CCN(CC=C)C1Cc2ccccc2C(c2ccccc2)C1 (stereo not drawn) [trans-Diallyl-(4-phenyl-1,2,3,4-tetrahydro-naphthalen-2-yl)-amine; hydrochloride]
IC50 [1]: 538 nM | IC50 [2]: 27 nM
